Holding throughout (type): ADME, organism-based
Data set [1] can be described thus: Cmax in wild-type mouse at 30 mg/kg, po in presence of CBIO. Set-up: dose 30 mg/kg, route oral. The settings on record: in vivo. In a few lines: (§1)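 Mice (wild-type 129SvEv or DAAO knockout; n = 3–6 per time point, n = 2 at 120 and 240 min for the group also given CBIO 30 mg/kg in 10% DMSO/0.9% saline) dosed orally, 10 ml/kg, with D-serine 30 mg/kg. Cardiac-puncture blood taken at 30, 60, 120, 240 min into heparin tubes and spun to plasma. Methanol extraction, derivatization, then HPLC fluorescence (ex 344/em 443 nm). Parameters from noncompartmental analysis.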

Data set [2] is described as follows: AUC (0 to last) in DAAO knockout mouse at 30 mg/kg, po. Set-up: time 0 - last, dose 30 mg/kg, route oral. The settings on record: plasma. The procedure, abridged:
(§2)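 DAAO knockout mice were dosed orally (10 ml/kg) with D-serine 30 mg/kg, n = 3–6 per time point, and plasma was taken at 30–240 min. D-serine was measured by methanol extraction, derivatization and reversed-phase HPLC with fluorescence detection. Cmax and Tmax are observed values. t½ = 0.693/λz with uniform weighting. AUClast is by the log-linear trapezoidal rule, with variance by Bailer's method.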

Data set [3] can be described thus: Cmax in wild-type mouse at 30 mg/kg, po. Set-up: dose 30 mg/kg, route oral. Particulars: in vivo; call rule not given here. The procedure, abridged:
as §1

Data set [4] has as its system Cortex. Nature of the data set: Drug uptake in DAAO knockout mouse cortex at 30 mg/kg, po after 1 hr. Set-up: dose 30 mg/kg, route oral. Particulars: in vivo. In a few lines:
(§3)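 Wild-type or DAAO knockout mice were given D-serine 30 mg/kg orally. At 1 h, cerebellum and frontal cortex were excised, weighed and frozen at −80°C. Tissue was homogenized and sonicated in 20 volumes (w/v) methanol and spun at 50,000g for 15 min at 4°C. The supernatant was dried, derivatized for 2 min at room temperature, and D-serine was quantified by C18 HPLC with fluorescence detection.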

The nature of data set [5]: Cmax in DAAO knockout mouse at 30 mg/kg, po. Particulars: in vivo. The arrangement: dose 30 mg/kg, route oral. In a few lines:
as §1

Data set [6] concerns Cerebellum. Nature of the data set: Drug uptake in wild-type mouse cerebellum at 30 mg/kg, po after 1 hr. Particulars: in vivo. The arrangement: dose 30 mg/kg, route oral. The procedure, abridged: as §3
The nature of data set [7]: AUC (0 to last) in wild-type mouse at 30 mg/kg, po in presence of CBIO. The arrangement: time 0 - last, dose 30 mg/kg, route oral. Particulars: plasma. The procedure, abridged: as §1
Data set [8] is described as follows: Elimination half life in wild-type mouse at 30 mg/kg, po in presence of CBIO. Set-up: dose 30 mg/kg, route oral. The settings on record: in vivo, read-out: beta t1/2 (converted). The procedure, abridged:
as §1

The nature of data set [9]: Tmax in DAAO knockout mouse at 30 mg/kg, po. The arrangement: dose 30 mg/kg, route oral. The settings on record: in vivo. The procedure, abridged: as §1
A short description of data set [10]: AUC (0 to infinity) in wild-type mouse at 30 mg/kg, po in presence of CBIO. The arrangement: time infinity, dose 30 mg/kg, route oral. Particulars: plasma. The procedure, abridged:
as §1

The nature of data set [11]: Elimination half life in DAAO knockout mouse at 30 mg/kg, po. The arrangement: dose 30 mg/kg, route oral. Particulars: in vivo, read-out: beta t1/2. The procedure, abridged:
as §2

For data set [12], the system named is Cerebellum. The experiment in a line: Drug uptake in DAAO knockout mouse cerebellum at 30 mg/kg, po after 1 hr. Set-up: dose 30 mg/kg, route oral. Particulars: in vivo. In a few lines: as §3
The nature of data set [13]: AUC (0 to last) in wild-type mouse at 30 mg/kg, po. The settings on record: plasma. Set-up: time 0 - last, dose 30 mg/kg, route oral. In a few lines:
as §1

The subject of data set [14] is Cortex. The experiment in a line: Drug uptake in wild-type mouse cortex at 30 mg/kg, po after 1 hr. Set-up: dose 30 mg/kg, route oral. The settings on record: in vivo. The procedure, abridged: as §3
Data set [15] is described as follows: Tmax in wild-type mouse at 30 mg/kg, po. The arrangement: dose 30 mg/kg, route oral. The settings on record: in vivo. The procedure, abridged:
as §1

The nature of data set [16]: Elimination half life in wild-type mouse at 30 mg/kg, po. Set-up: dose 30 mg/kg, route oral. The settings on record: in vivo, read-out: beta t1/2 (converted). In a few lines:
as §1

A short description of data set [17]: Tmax in wild-type mouse at 30 mg/kg, po in presence of CBIO. The arrangement: dose 30 mg/kg, route oral. Particulars: in vivo. The procedure, abridged:
as §1

Data set [18] in a line: AUC (0 to infinity) in wild-type mouse at 30 mg/kg, po. The settings on record: plasma. Set-up: time infinity, dose 30 mg/kg, route oral. The procedure, abridged: as §1

As to `N[C@H](CO)C(=O)O` [(D)-SERINE], the Cmax (commonly the peak of the concentration-time curve) in data set [1] was 24300 ng/mL; in [3], 19600 ng/mL; in data set [5] it was 27800 ng/mL. In addition, the AUC(0-t) (in general, the area under the concentration-time curve up to a stated or last time point) was 95800 ng·h/mL in data set [2], 65800 ng·h/mL in [7] and 40600 ng·h/mL in [13]. Further, the Drug uptake entry in the data set with Cortex [4] was “Active”; in the data set on Cerebellum [6], “Not Active”; in the data set with Cerebellum [12], “Active”; with Cortex [14], “Active”. The figures for the half-life in [8], in [11] and in [16] were 1.5 h, more than 10 h and 1.2 h, respectively. For the same molecule, the Tmax (as a rule, the time from dosing to the highest level) worked out at 2.7 h in [9], 0.7 h in data set [15] and 1 h in [17]. Further, the AUC(0-inf) – broadly, total exposure, with the tail of the curve extrapolated – in [10] amounted to 80900 ng·h/mL; in data set [18] it was 46000 ng·h/mL.

Source of the values: ChEMBL document CHEMBL3525910, “Pharmacokinetics of oral D-serine in D-amino acid oxidase knockout mice” (Drug Metab Dispos, 2012).
